PLC-gamma1 inh = blocks human PLC-gamma1 enzyme activity; AID 720700; P19174; purified PLC-gamma1, fluorogenic substrate, fluorescence; inhibition, % at 12.2 µM; actives 0.84% (n = 370,000); in the data active = inhibition above about 9.5%
DDE Tn6 FP inh = DD(E)-Tn6 binding inhibition, primary FP screen. P02675. Fibrin DD(E) TRITC-Tn6 fluorescence polarization displacement. inhibition, % at 8.3 µM. actives 0.21% (n = 370,000). AID 720509;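 active = inhibition above a per-campaign cutoff: mean of compounds within control limits plus 3 SD, cut at about 15% in these data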;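 note: 0% = median of all compound wells on the plate and 100% = blocking peptide control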
Target sequence (P02675 whole entry, looked up): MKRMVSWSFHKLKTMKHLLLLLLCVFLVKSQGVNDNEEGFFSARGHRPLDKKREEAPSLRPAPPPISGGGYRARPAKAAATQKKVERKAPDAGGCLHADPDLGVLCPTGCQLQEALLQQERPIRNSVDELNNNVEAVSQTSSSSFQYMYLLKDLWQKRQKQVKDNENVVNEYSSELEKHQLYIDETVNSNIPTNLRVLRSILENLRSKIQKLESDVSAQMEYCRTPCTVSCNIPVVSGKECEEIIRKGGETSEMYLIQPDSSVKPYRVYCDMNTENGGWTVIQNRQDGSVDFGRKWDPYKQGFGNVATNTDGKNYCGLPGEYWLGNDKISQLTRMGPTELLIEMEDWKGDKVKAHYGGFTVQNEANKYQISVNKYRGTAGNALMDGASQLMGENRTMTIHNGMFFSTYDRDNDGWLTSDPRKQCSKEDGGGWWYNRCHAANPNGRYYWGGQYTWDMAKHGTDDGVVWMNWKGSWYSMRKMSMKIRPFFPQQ
ADAM17 inh = ADAM17 inhibition, QFRET primary screen | AID 720648 | recombinant ADAM17, EDANS/DABCYL FRET peptide cleavage | actives 0.83% (n = 370,000) | inhibition, % at 6.95 µM;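 active = inhibition above the mean of compounds lying between control limits plus 3 SD, set per campaign, cut at about 8.5% in these data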;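 note: 0% = DMSO-only wells as the low control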
DDE Tn7 FP inh = disrupts Tn7 cyclic peptide binding to fibrin D-Dimer-E complex; FP displacement of FITC-Tn7 peptide from fibrin DD(E); 0% = median of compound wells per plate; inhibition, % at 8.3 µM; actives 0.13% (n = 370,000); AID 720508;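 active = inhibition above the mean of compounds falling within the control limits plus 3 SD of them, cut at about 14% in these data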;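 note: 0% = plate median of compound wells and 100% = 10 µM Aha-Tn7 peptide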
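assay system = human clot-derived fibrin DD(E) complex | quantity = Fibrin-DD(E) at 2 µM final | timing = 10 min preincubation, 3 h with tracer, room temperature | signal = fluorescence polarization | measure = percent inhibition | benchmarks = high control wells with 10 µM unlabelled Aha-Tn7 peptide (full inhibition) | replicates = singlicate testing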
PLC-beta3 inh = PLC-beta3 (human) inhibition, primary screen; actives 0.18% (n = 370,000); inhibition, % at 12.2 µM; Q01970; Purified PLC-beta3, fluorogenic substrate, fluorescence;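 note: 0% = median of compound wells on plate and 100% = full blocker control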
ADAM10 inh = inhibits human ADAM10 | actives 0.62% (n = 370,000) | inhibition, % at 7 µM | recombinant ADAM10, EDANS/DABCYL FRET peptide cleavage, 3 h;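 active = inhibition above a per-campaign cutoff equal to the mean of compounds falling between control-based bounds plus 3 SD, cut at about 20% in these data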;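 note: 0% = DMSO wells while the 100% control is not disclosed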
PLCgamma1 ctr = PLC-gamma1 inhibition, counter-screen for PLC-beta3 hits; shares compounds with PLC-gamma1 inh; purified PLC-gamma1, fluorogenic substrate, fluorescence; inhibition, % at 12.3 µM; actives 3.1% (n = 3,300); in the data active = inhibition above about 9.5%
PLCb3 confirm = confirmation of human PLC-beta3 inhibitors; shares compounds with PLC-gamma1 inh; purified PLC-beta3, fluorogenic substrate fluorescence; inhibition, % at 12.3 µM; actives 1% (n = 3,300)
* marks the source's active call; other numbers are inactive results; nt = no result given. In the library only some 2.3% were active in any assay of this set; here they are far more common. Cut-off read from the data, not from the text of the source, unless noted: active = inhibition above about 11%; inactive = the rest.

SMILES | PLC-gamma1 inh | DDE Tn6 FP inh | ADAM17 inh | DDE Tn7 FP inh | PLC-beta3 inh | ADAM10 inh | PLCgamma1 ctr | PLCb3 confirm
Cc1ccc2nc(C3CCN(C(=O)NCc4ccccc4)CC3)[nH]c2c1 | 10* | -9 | 0 | 1 | 3 | 2 | 1 | -3
Cc1cc(-c2nnc(SCc3ccccn3)o2)no1 | 14* | 8 | 2 | 5 | 11* | 8 | -4 | -1
Cc1ccc(C)c(OCc2nc(-c3cccnc3)no2)c1 | 9.8* | -1 | 3 | -5 | 0 | 4 | -6 | -9
COc1ccc(C2C(C(=O)Nc3cc(OC)ccc3OC)CCC(=O)N2c2ccc(OC)cc2)cc1 (centres undefined) | -1 | -6 | 3 | 1 | -1 | -6 | nt | nt
Cc1nn(-c2ccccc2)c(Cl)c1C(=O)NCCCCNC(=O)c1c(C)nn(-c2ccccc2)c1Cl | 12* | 1 | 5 | -4 | 14* | 11 | 6 | -19
CCCCN(C)C(=O)c1ccc2c(c1)NC(=O)C(C)(C)O2 | 0 | 5 | -2 | 3 | -2 | 0 | nt | nt
Cc1cccc(C)c1Nc1ncnc2ccccc12 | 9.7* | 6 | 4 | -7 | 0 | -8 | -3 | -1
COc1ccccc1/C=C(/C(=O)OCC(=O)NCc1ccccc1)c1ccccc1 | 13* | 2 | 8 | -5 | 12* | 19 | -1 | -2
COc1cccc(C(c2c(C)[nH]n(-c3ccccc3)c2=O)c2c(C)[nH]n(-c3ccccc3)c2=O)c1OC | 18* | 15 | 5 | 1 | 7 | 1 | -6 | -4
O=C(CCc1ccccc1)N[C@H]1[C@@H](OC(=O)c2cnccn2)CCC[C@@]12C(=O)N(Cc1ccccc1)c1ccccc12 | 12* | 7 | 6 | -10 | 3 | 5 | 14* | 8
O=C(COc1cccc(OC(F)F)c1)Nc1ccc(SC(F)F)cc1 | -5 | -8 | 6 | 4 | -3 | 14 | nt | nt
O=C(Nc1ccccc1)Nc1nc2ncccn2c1-c1ccc(F)cc1 | -118 | 4 | -12 | -4 | -136 | -50 | nt | nt
CC(=O)NC1CCCCN(Cc2cccc(F)c2)C1=O (centres undefined) | 1 | 0 | -1 | -4 | 1 | 0 | nt | nt
O=C(Nc1ccc(S(=O)(=O)NCc2cccnc2)cc1)c1ccccc1Cl | 7 | 10 | 3 | -3 | 5 | 8 | nt | nt
CCCc1nc2c(=O)n(C)c(=O)nc-2n(C)n1 | 55* | -2 | -6 | 0 | -6 | 0 | 43* | 3
CC(C)[C@@H]1CC[C@@H](C)C[C@H]1OC(=O)C[n+]1cc(-c2ccc(Cl)cc2)n2c1CCCCC2 | 12* | 9 | 1 | -3 | -3 | 9 | 1 | -2
CC(C)(C)N1Cc2nnn(Cc3ccccc3)c2-c2cc(N3CCCC3)ccc2S1(=O)=O | -41 | 0 | -16 | 0 | -49 | -49 | nt | nt
Cc1ccc(NC(=O)[C@@H]2CCCN2S(=O)(=O)c2cccc3cccnc23)c(C)c1 | 6 | 6 | 0 | -4 | 5 | 1 | nt | nt
Cc1ccc(S(=O)(=O)N2CCOCC2)cc1NC(=O)c1cc2ccccc2oc1=O | 10* | 6 | 3 | -6 | -3 | -3 | -4 | 1
CCCCCc1ccc(NC(=O)O[C@@H]2CC[C@@]34CCCN3C(=O)CCC[C@H]4C2)cc1 | 0 | 1 | 5 | 4 | -1 | 11 | nt | nt
CCSc1nc2ccccc2n1CC(=O)OC | 13* | 0 | 3 | -10 | 7 | 9 | -2 | 4
COc1ccc(/C=C2\CC3(OC(=O)c4ccc(F)cc4)CCCN2C3)cc1 (centres undefined) | 0 | -8 | 3 | 3 | -1 | 13 | nt | nt
Cc1cccc(C)c1-n1nnnc1C(c1cccs1)N1CCN(C/C=C/c2ccccc2)CC1 (centres undefined) | 0 | -6 | 0 | 1 | 0 | 2 | nt | nt
CCCCCCCCNS(=O)(=O)CC1NCc2cc(F)ccc21 (centres undefined) | -9 | 7 | 0 | -2 | -10 | 1 | nt | nt
O=C(NCc1ccccc1)c1cc(C2CCCCN2C(=O)CCc2ccccc2)on1 (centres undefined) | 5 | 2 | -1 | -1 | 1 | -1 | nt | nt
SMILES | PLC-gamma1 inh | DDE Tn6 FP inh | ADAM17 inh | DDE Tn7 FP inh | PLC-beta3 inh | ADAM10 inh | PLCgamma1 ctr | PLCb3 confirm
CCCN1CCC(NC(=O)Nc2ccc(OC)c(OC)c2)CC1 | 10* | 7 | -2 | -4 | 6 | -7 | -4 | -4
O=C(Cc1cccs1)NC1CCCCN(Cc2cccc(Cl)c2)C1=O (centres undefined) | -1 | -6 | 2 | -1 | -2 | 4 | nt | nt
COc1ccc([N+](=O)[O-])cc1NC(=O)CSc1nc(C)cc(C)n1 | -1 | -10 | 5 | 0 | -6 | 5 | nt | nt
CC(C)CCNC(=O)c1cc([N+](=O)[O-])ccc1N1CCOCC1 | 7 | 2 | 6 | 0 | 4 | -1 | nt | nt
CC(C)CNC(=O)C1CSCCS(=O)(=O)N1Cc1ccc(F)cc1 (centres undefined) | -1 | 1 | 0 | -8 | 4 | 3 | nt | nt
CC(=O)NC(Cc1ccc(F)cc1)C(=O)NC1CCN(C(=O)Nc2cccc(C)c2)CC1 (centres undefined) | 10* | -3 | 0 | -3 | -5 | -20 | 6 | 3
COc1cc(C2C3C(=O)N(Cc4ccccc4)C(=O)C3ON2c2ccccc2)cc(OC)c1OC (centres undefined) | 7 | -4 | 7 | -14 | 1 | 11 | nt | nt
COc1ccc(C(=O)Oc2ccc(C(C)=O)cc2)c(OC)c1 | 10* | 0 | -5 | 4 | 1 | -5 | -4 | -3
Cc1ccc(CNCC(O)(c2ccccc2)c2ccccc2)cc1 | 10* | 2 | 7 | -7 | 1 | 0 | 2 | 1
Cc1nn(-c2ccc(Cl)c(Cl)c2Cl)c(=O)c2ccccc12 | 11* | 1 | 5 | 1 | 5 | 16 | 2 | 4
Cc1ccccc1CN1[C@@H](C)[C@H](c2ccccc2)Oc2cccc(N3CCCC(C)C3)c2S1(=O)=O (some centres undefined) | 1 | -6 | 1 | -8 | 2 | 1 | nt | nt
O=C(COC(=O)c1n[nH]c2ccccc12)Nc1ccccc1 | 0 | -4 | -4 | 5 | -3 | -11 | nt | nt
COc1ccccc1C(=O)N(C)c1nnc(-c2ccccc2)s1 | 9.7* | -4 | 4 | -2 | 4 | 13 | -1 | 2
CCn1c2c(c(C)cc1=O)C(=O)CC(C)(C)C2 | 0 | 4 | -1 | 7 | -1 | -2 | nt | nt
CCOc1ccc(CO/N=C/c2c(C)[nH]c(=O)[nH]c2=O)cc1 | 13* | -7 | 6 | 0 | 0 | 4 | -2 | -2
